Structures are written as SMILES. Converted amounts (≈) assume the structure as drawn. The source made the active and inactive calls.

The subject of assay [1] is Escherichia coli. Nature of the assay: Antibacterial activity against Escherichia coli assessed as growth inhibition at 100 umol/L after 8 hrs by ELISA plate reader analysis relative to control. Type of assay: functional. As to conditions: read-out: GI. The gist of the method:
(§1)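 Bacteria were seeded at 1×10^5 CFU/mL in LB, and compound was added to 100 µmol/L final. Compounds came from DMSO stock, with DMSO ≤1% (v/v) final. Cultures were shaken at 37 °C for 8 h and read at OD450. Inhibition % = (OD vehicle control − OD sample)/OD vehicle control × 100. Values are the mean of three independent experiments.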

Assay [2] deals with Staphylococcus aureus. The assay is described as follows: Upregulation of sbi gene expression in Staphylococcus aureus at 50 umol/L after 8 hrs by real-time RT-PCR analysis relative to control. It is filed as functional, organism-based. The gist of the method: (§2)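 S. aureus ATCC 25923 at 2×10^7 CFU/mL in LB was exposed to 50 µmol/L compound, or LB alone, for 8 h at 37 °C. Total RNA was analysed by TaqMan real-time RT-PCR or semi-quantitative RT-PCR, normalised to gyrB. Fold change is versus time-matched medium-only cultures, with data pooled from three experiments.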
In general terms: Quantitative PCR measures a nucleic acid by following its amplification.

Assay [3] concerns Staphylococcus aureus. The assay is described as follows: Upregulation of sbi gene expression in Staphylococcus aureus at 50 umol/L after 8 hrs by semi-quantitative RT-PCR analysis relative to control. It is filed as functional, organism-based. In short, it runs like this:
as §2

In assay [4] the test system is Staphylococcus aureus. The assay is described as follows: Downregulation of mecA gene expression in Staphylococcus aureus at 50 umol/L after 8 hrs by semi-quantitative RT-PCR analysis relative to control. It is filed as functional. In short, it runs like this:
as §2

The subject of assay [5] is Staphylococcus aureus. The assay is described as follows: Upregulation of hla gene expression in Staphylococcus aureus at 50 umol/L after 8 hrs by semi-quantitative RT-PCR analysis relative to control. Type of assay: functional, organism-based. In short, it runs like this:
as §2

For assay [6], the system named is Staphylococcus aureus. Nature of the assay: Downregulation of mecA gene expression in Staphylococcus aureus at 50 umol/L after 8 hrs by real-time RT-PCR analysis relative to control. It is filed as functional. The gist of the method: as §2
The test system of assay [7] is Staphylococcus aureus. Nature of the assay: Antibacterial activity against Staphylococcus aureus assessed as lowest concentration required to reduce growth by 1% after 8 hrs by ELISA plate reader analysis relative to control. Type of assay: functional. In short, it runs like this: (§3)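 MBC was found by broth microdilution. Inocula of 1×10^5 CFU/mL in LB were shaken at 37 °C with a series of compound concentrations, then read at OD450. MBC was defined as the lowest concentration reducing growth by 1% versus the inoculum control. Three independent experiments were run.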

The test system of assay [8] is Bacillus subtilis. The assay is described as follows: Antibacterial activity against Bacillus subtilis assessed as growth inhibition at 100 umol/L after 8 hrs by ELISA plate reader analysis relative to control. It is filed as functional. The following applies: read-out: GI. The gist of the method:
as §1

The subject of assay [9] is Staphylococcus aureus. Nature of the assay: Upregulation of hla gene expression in Staphylococcus aureus at 50 umol/L after 8 hrs by real-time RT-PCR analysis relative to control. It is filed as functional, organism-based. The gist of the method:
as §2

Assay [10] deals with Staphylococcus aureus. Nature of the assay: Antibacterial activity against Staphylococcus aureus assessed as growth inhibition at 100 umol/L after 8 hrs by ELISA plate reader analysis relative to control. Type of assay: functional. As to conditions: read-out: GI. The gist of the method:
as §1

In assay [11] the test system is Bacillus subtilis. Nature of the assay: Downregulation of yhdT gene expression in Bacillus subtilis at 50 umol/L after 8 hrs by real-time RT-PCR analysis relative to control. It is filed as functional, organism-based. In short, it runs like this:
(§4)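 B. subtilis ATCC 6051 at 2×10^7 CFU/mL in LB was exposed to 50 µmol/L compound, or LB alone, for 8 h at 37 °C. Total RNA was analysed by TaqMan real-time RT-PCR or semi-quantitative RT-PCR, normalised to 16sRNA. Fold change is versus time-matched medium-only cultures, with data pooled from three experiments.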

The subject of assay [12] is Bacillus subtilis. Nature of the assay: Downregulation of yugS gene expression in Bacillus subtilis at 50 umol/L after 8 hrs by real-time RT-PCR analysis relative to control. Type of assay: functional, organism-based. The gist of the method:
as §4

Assay [13] concerns Bacillus subtilis. The assay is described as follows: Downregulation of yqhB gene expression in Bacillus subtilis at 50 umol/L after 8 hrs by semi-quantitative RT-PCR analysis relative to control. Type of assay: functional, organism-based. The gist of the method: as §4
The test system of assay [14] is Bacillus subtilis. Nature of the assay: Downregulation of yugS gene expression in Bacillus subtilis at 50 umol/L after 8 hrs by semi-quantitative RT-PCR analysis relative to control. It is filed as functional, organism-based. In short, it runs like this:
as §4

Assay [15] concerns Bacillus subtilis. The assay is described as follows: Downregulation of yhdP gene expression in Bacillus subtilis at 50 umol/L after 8 hrs by real-time RT-PCR analysis relative to control. It is filed as functional, organism-based. The gist of the method: as §4
The test system of assay [16] is Bacillus subtilis. Nature of the assay: Downregulation of yhdP gene expression in Bacillus subtilis at 50 umol/L after 8 hrs by semi-quantitative RT-PCR analysis relative to control. Type of assay: functional, organism-based. The gist of the method: as §4
The subject of assay [17] is Bacillus subtilis. The assay is described as follows: Downregulation of yqhC gene expression in Bacillus subtilis at 50 umol/L after 8 hrs by real-time RT-PCR analysis relative to control. Type of assay: functional, organism-based. The gist of the method: as §4
In assay [18] the test system is Bacillus subtilis. Nature of the assay: Downregulation of yqhC gene expression in Bacillus subtilis at 50 umol/L after 8 hrs by semi-quantitative RT-PCR analysis relative to control. It is filed as functional, organism-based. In short, it runs like this:
as §4

For assay [19], the system named is Bacillus subtilis. Nature of the assay: Downregulation of yqhB gene expression in Bacillus subtilis at 50 umol/L after 8 hrs by real-time RT-PCR analysis relative to control. It is filed as functional, organism-based. The gist of the method: as §4
For assay [20], the system named is Bacillus subtilis. Nature of the assay: Downregulation of yhdT gene expression in Bacillus subtilis at 50 umol/L after 8 hrs by semi-quantitative RT-PCR analysis relative to control. Type of assay: functional, organism-based. In short, it runs like this:
as §4

In assay [21] the test system is Bacillus subtilis. The assay is described as follows: Antibacterial activity against Bacillus subtilis assessed as lowest concentration required to reduce growth by 1% after 8 hrs by ELISA plate reader analysis relative to control. It is filed as functional. The gist of the method:
as §3

The subject of assay [22] is Escherichia coli. Nature of the assay: Downregulation of IroD gene expression in Escherichia coli at 50 umol/L after 8 hrs by semi-quantitative RT-PCR analysis relative to control. It is filed as functional, organism-based. In short, it runs like this:
(§5)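 E. coli at 2×10^7 CFU/mL in LB was exposed to 50 µmol/L compound, or LB alone, for 8 h at 37 °C. Total RNA was then analysed by TaqMan real-time RT-PCR or semi-quantitative RT-PCR. Transcripts were normalised to gapA. Fold change is relative to time-matched medium-only cultures.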

For assay [23], the system named is Escherichia coli. The assay is described as follows: Downregulation of tsh gene expression in Escherichia coli at 50 umol/L after 8 hrs by semi-quantitative RT-PCR analysis relative to control. It is filed as functional, organism-based. The gist of the method: as §5
The subject of assay [24] is Escherichia coli. The assay is described as follows: Antibacterial activity against Escherichia coli assessed as lowest concentration required to reduce growth by 1% after 8 hrs by ELISA plate reader analysis relative to control. It is filed as functional. The gist of the method:
as §3

For assay [25], the system named is Escherichia coli. The assay is described as follows: Downregulation of IroD gene expression in Escherichia coli at 50 umol/L after 8 hrs by real-time RT-PCR analysis relative to control. It is filed as functional, organism-based. The gist of the method: as §5
Assay [26] deals with Escherichia coli. Nature of the assay: Downregulation of acrA gene expression in Escherichia coli at 50 umol/L after 8 hrs by semi-quantitative RT-PCR analysis relative to control. It is filed as functional, organism-based. In short, it runs like this: as §5
Assay [27] relates to Escherichia coli. Nature of the assay: Downregulation of acrA gene expression in Escherichia coli at 50 umol/L after 8 hrs by real-time RT-PCR analysis relative to control. It is filed as functional, organism-based. In short, it runs like this: as §5
For assay [28], the system named is Escherichia coli. The assay is described as follows: Downregulation of cysB gene expression in Escherichia coli at 50 umol/L after 8 hrs by semi-quantitative RT-PCR analysis relative to control. Type of assay: functional, organism-based. The gist of the method: as §5
Assay [29] has as its system Escherichia coli. The assay is described as follows: Downregulation of tsh gene expression in Escherichia coli at 50 umol/L after 8 hrs by real-time RT-PCR analysis relative to control. Type of assay: functional, organism-based. The gist of the method:
as §5

The subject of assay [30] is Escherichia coli. The assay is described as follows: Downregulation of cysB gene expression in Escherichia coli at 50 umol/L after 8 hrs by real-time RT-PCR analysis relative to control. Type of assay: functional, organism-based. In short, it runs like this:
as §5

Consider `O=C(N/N=C/c1ccccc1O)c1ccccc1O`, for which the inhibition of growth at 100 µM with Escherichia coli [1] worked out at 11.8%.

Consider `O=C(COc1ccc(Cl)cc1)N/N=C/c1ccc(OCc2ccccc2)c(OCc2ccccc2)c1`, for which the result with Staphylococcus aureus [2], in the assay with Staphylococcus aureus [3], in the assay on Staphylococcus aureus [5] and in the assay on Staphylococcus aureus [9] was Active. Further, the “fold change (FC)” value in the assay with Staphylococcus aureus [4] and in the assay with Staphylococcus aureus [6] was 2 each time. Also, the inhibition of growth at 100 µM in the assay with Escherichia coli [1] came out at 17.6%; in the assay with Bacillus subtilis [8] it was 6.21%; in the assay on Staphylococcus aureus [10], 99.5%. Also, the MBC in the assay with Staphylococcus aureus [7] turned out to be 1.4 µM (≈ 0.701 µg/mL).

For `O=C(N/N=C/c1cc([N+](=O)[O-])ccc1O)c1ccncc1`, the inhibition of growth at 100 µM in the assay with Escherichia coli [1] came to 41.8%.

With `COc1ccc(CC(=O)N/N=C/c2cc(Br)ccc2O)cc1`, the inhibition of growth at 100 µM in the assay on Bacillus subtilis [8] came to 1.01%.

In the case of `O=C(COc1ccc(Cl)cc1)N/N=C/c1cc([N+](=O)[O-])ccc1O`, the outcome with Bacillus subtilis [11], in the assay on Bacillus subtilis [12], with Bacillus subtilis [13], in the assay with Bacillus subtilis [14], in the assay on Bacillus subtilis [15] and in the assay on Bacillus subtilis [16] was Active. Moreover, the result in the assay with Bacillus subtilis [17], in the assay with Bacillus subtilis [18], with Bacillus subtilis [19] and in the assay with Bacillus subtilis [20] was Active. For the same molecule, the inhibition of growth at 100 µM in the assay with Bacillus subtilis [8] worked out at 96.4%; with Staphylococcus aureus [10] it was 1.39%. In the assay on Bacillus subtilis [21], the MBC was 2.8 µM (≈ 0.979 µg/mL).

As for `COc1ccc(CC(=O)N/N=C/c2cc([N+](=O)[O-])ccc2O)cc1`, in the assay with Escherichia coli [1], the inhibition of growth at 100 µM was 5.57%.

Consider `O=C(O)[C@H](Cc1ccccc1)/N=C/c1ccccc1O`, for which, in the assay on Escherichia coli [1], the inhibition of growth at 100 µM was determined as 22.7%.

On to `O=C(COc1ccc(Cl)cc1)N/N=C/c1cc(Br)ccc1O`, for which the inhibition of growth at 100 µM turned out to be 73.2% in the assay on Escherichia coli [1] and 15.9% with Bacillus subtilis [8]. Besides, the result in the assay with Escherichia coli [22], in the assay on Escherichia coli [23], in the assay on Escherichia coli [25], with Escherichia coli [26], in the assay on Escherichia coli [27] and with Escherichia coli [28] was Active. Further, the outcome in the assay on Escherichia coli [29] and with Escherichia coli [30] was Active. The MBC with Escherichia coli [24] stood at 18.4 µM (≈ 7.06 µg/mL).

With `O=C(COc1ccc(Cl)cc1)N/N=C/c1cc(Cl)ccc1O`, the outcome in the assay with Bacillus subtilis [11], in the assay with Bacillus subtilis [12], in the assay with Bacillus subtilis [13], in the assay on Bacillus subtilis [14], in the assay with Bacillus subtilis [15] and with Bacillus subtilis [16] was Active. Also, the outcome in the assay with Bacillus subtilis [17], in the assay on Bacillus subtilis [18], with Bacillus subtilis [19] and in the assay on Bacillus subtilis [20] was Active. Besides, the inhibition of growth at 100 µM in the assay on Escherichia coli [1] came to 3.08%; with Bacillus subtilis [8], 83.2%. The MBC with Bacillus subtilis [21] was 10.8 µM (≈ 3.66 µg/mL).

As a reminder, the MBC is the smallest concentration meeting the test's criterion for killing.

The values above are taken from ChEMBL document CHEMBL3421541, “Benzaldehyde Schiff bases regulation to the metabolism, hemolysis, and virulence genes expression in vitro and their structure-microbicidal activity relationship” (2015).
